Assay results published in ChEMBL document CHEMBL3856229, “Hybrid Antibiotic Overcomes Resistance in P. aeruginosa by Enhancing Outer Membrane Penetration and Reducing Efflux” (J Med Chem, 2016).
Converted amounts (≈) assume the structure as drawn.

Experiments:
Pseudomonas aeruginosa [1] = experiment: Induction of cytoplasmic membrane depolarization in Pseudomonas aeruginosa PAO1 by DiSC3(5) dye based fluorescence assay; assay type: functional
Pseudomonas aeruginosa [2] = experiment: Antibacterial activity against multidrug-resistant/tobramycin-susceptible Pseudomonas aeruginosa isolate 86067; assay type: functional
Pseudomonas aeruginosa [3] = experiment: Antibacterial activity against multidrug-resistant/tobramycin-susceptible Pseudomonas aeruginosa isolate 108590; assay type: functional
Pseudomonas aeruginosa [4] = experiment: Antibacterial activity against multidrug-resistant/tobramycin-susceptible Pseudomonas aeruginosa isolate 86141; assay type: functional
Pseudomonas aeruginosa [5] = experiment: Antibacterial activity against multidrug-resistant/tobramycin-susceptible Pseudomonas aeruginosa isolate 86079; assay type: functional
Pseudomonas aeruginosa [6] = experiment: Antibacterial activity against multidrug/extremely drug-resistant/colistin-susceptible Pseudomonas aeruginosa isolate 101885; assay type: functional
Pseudomonas aeruginosa [7] = experiment: Antibacterial activity against multidrug-resistant/tobramycin-susceptible Pseudomonas aeruginosa isolate 84745; assay type: functional
Pseudomonas aeruginosa [8] = experiment: Antibacterial activity against multidrug/extremely drug-resistant/colistin-susceptible Pseudomonas aeruginosa isolate 262-101856; assay type: functional
Pseudomonas aeruginosa [9] = experiment: Antibacterial activity against multidrug-resistant/tobramycin-susceptible Pseudomonas aeruginosa isolate 85322; assay type: functional
Pseudomonas aeruginosa [10] = experiment: Antibacterial activity against multidrug-resistant/tobramycin-susceptible Pseudomonas aeruginosa isolate 79199; assay type: functional
Pseudomonas aeruginosa [11] = experiment: Antibacterial activity against pandrug-resistant Pseudomonas aeruginosa isolate 91433; assay type: functional
Pseudomonas aeruginosa [12] = experiment: Antibacterial activity against multidrug-resistant/tobramycin-susceptible Pseudomonas aeruginosa isolate 80621; assay type: functional
Pseudomonas aeruginosa [13] = experiment: Antibacterial activity against multidrug-resistant/tobramycin-susceptible Pseudomonas aeruginosa isolate 86052; assay type: functional
Pseudomonas aeruginosa [14] = experiment: Antibacterial activity against multidrug/extremely drug-resistant/colistin-susceptible Pseudomonas aeruginosa isolate 100036; assay type: functional
Pseudomonas aeruginosa [15] = experiment: Antibacterial activity against multidrug-resistant/tobramycin-susceptible Pseudomonas aeruginosa isolate 83182; assay type: functional
Pseudomonas aeruginosa [16] = experiment: Antibacterial activity against multidrug/extremely drug-resistant/colistin-susceptible Pseudomonas aeruginosa isolate 260-97103; assay type: functional
Pseudomonas aeruginosa [17] = experiment: Antibacterial activity against pandrug-resistant Pseudomonas aeruginosa isolate 101243; assay type: functional
Pseudomonas aeruginosa [18] = experiment: Antibacterial activity against multidrug-resistant/tobramycin-susceptible Pseudomonas aeruginosa isolate 86053; assay type: functional
Pseudomonas aeruginosa [19] = experiment: Antibacterial activity against multidrug-resistant/tobramycin-susceptible Pseudomonas aeruginosa isolate 92014; assay type: functional
Pseudomonas aeruginosa [20] = experiment: Antibacterial activity against multidrug/extremely drug-resistant/colistin-susceptible Pseudomonas aeruginosa isolate 259-96918; assay type: functional
Pseudomonas aeruginosa [21] = experiment: Antibacterial activity against multidrug/extremely drug-resistant/colistin-susceptible Pseudomonas aeruginosa isolate 264-104354; assay type: functional
Pseudomonas aeruginosa [22] = experiment: Antibacterial activity against Pseudomonas aeruginosa PAO1; assay type: functional
Enterococcus faecium = experiment: Antibacterial activity against Enterococcus faecium ATCC 27270 after 24 hrs by microtitre broth dilution method; assay type: functional; conditions: ATCC 27270, 24 h
Pseudomonas aeruginosa [23] = experiment: Antibacterial activity against extremely drug-resistant Pseudomonas aeruginosa isolate 104354 infected in Galleria mellonella assessed as larvae survival at 75 mg/kg administered as single dose measured after 96 hrs; assay type: functional; conditions: isolate 104354, 96 h
Outline: (§1)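 Galleria mellonella larvae were infected with 10^6 CFU of XDR P. aeruginosa #104354, resistant to all antipseudomonal classes except colistin. A single injected drug dose was given 2 h post-infection: 50 mg/kg with survival read at 24 h, or 75 mg/kg with survival read at 96 h. Controls were infected untreated larvae and PBS-injected larvae. Two independent experiments of 15 larvae each (n = 30).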

Klebsiella pneumoniae = experiment: Antibacterial activity against Klebsiella pneumoniae ATCC 13883 after 24 hrs by microtitre broth dilution method; assay type: functional; conditions: ATCC 13883, 24 h
[24] = Inhibition of circular DNA translation in Escherichia coli S30 extract after 60 mins by luciferase reporter gene assay
Outline: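 Translation was run in an E. coli S30 extract with a luciferase read-out. Luminescence is expressed as a percentage of the no-antibiotic control, taken as 100%.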

Pseudomonas aeruginosa [25] = experiment: Antibacterial activity against extremely drug-resistant Pseudomonas aeruginosa isolate 104354 infected in Galleria mellonella assessed as larvae survival at 50 mg/kg administered as single dose measured after 24 hrs (reference value: 27 %); assay type: functional; conditions: isolate 104354, 24 h; outline: as §1
Escherichia coli [26] = experiment: Antibacterial activity against gentamicin/tobramycin/ciprofloxacin-resistant Escherichia coli isolate CANWARD-2011 97615 harboring AAC3-2A after 24 hrs by microtitre broth dilution method; assay type: functional; conditions: isolate CANWARD-2011 97615, 24 h
Pseudomonas aeruginosa [27] = experiment: Ratio of MIC for Pseudomonas aeruginosa PAO1 after 25 serial passages to MIC for Pseudomonas aeruginosa PAO1 prior to 25 serial passages; assay type: functional
Outline: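 P. aeruginosa PAO1 exposed to sub-inhibitory (0.5 x MIC) drug over successive subcultures as a resistance-selection procedure. MIC compared after versus before passaging.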

Pseudomonas aeruginosa [28] = experiment: Antibacterial activity against gentamicin/tobramycin-resistant Pseudomonas aeruginosa isolate CANWARD-2011 96846 after 24 hrs by microtitre broth dilution method; assay type: functional; conditions: isolate CANWARD-2011 96846, 24 h
Staphylococcus aureus [29] = experiment: Antibacterial activity against methicillin-resistant Staphylococcus aureus ATCC 33592 after 24 hrs by microtitre broth dilution method; assay type: functional; conditions: ATCC 33592, 24 h
Pseudomonas aeruginosa [30] = experiment: Antibacterial activity against gentamicin-resistant Pseudomonas aeruginosa isolate CAN-ICU 62308 after 24 hrs by microtitre broth dilution method; assay type: functional; conditions: isolate CAN-ICU 62308, 24 h
Escherichia coli [31] = experiment: Antibacterial activity against Escherichia coli ATCC 25922 after 24 hrs by microtitre broth dilution method; assay type: functional; conditions: ATCC 25922, 24 h
Enterococcus faecalis = experiment: Antibacterial activity against Enterococcus faecalis ATCC 29212 after 24 hrs by microtitre broth dilution method; assay type: functional; conditions: ATCC 29212, 24 h
Staphylococcus aureus [32] = experiment: Antibacterial activity against Staphylococcus aureus ATCC 29213 after 24 hrs by microtitre broth dilution method; assay type: functional; conditions: ATCC 29213, 24 h
Escherichia coli [33] = experiment: Antibacterial activity against gentamicin-resistant Escherichia coli isolate CAN-ICU 61714 after 24 hrs by microtitre broth dilution method; assay type: functional; conditions: isolate CAN-ICU 61714, 24 h
[34] = system: Staphylococcus epidermidis; experiment: Antibacterial activity against methicillin-resistant Staphylococcus epidermidis isolate CAN-ICU 61589 after 24 hrs by microtitre broth dilution method; assay type: functional; conditions: isolate CAN-ICU 61589, 24 h
Escherichia coli [35] = experiment: Antibacterial activity against amikacin-resistant Escherichia coli isolate CAN-ICU 63074 after 24 hrs by microtitre broth dilution method; assay type: functional; conditions: isolate CAN-ICU 63074, 24 h
Streptococcus pneumoniae = experiment: Antibacterial activity against Streptococcus pneumoniae ATCC 49619 after 24 hrs by microtitre broth dilution method; assay type: functional; conditions: ATCC 49619, 24 h
[36] = system: Staphylococcus epidermidis; experiment: Antibacterial activity against methicillin-susceptible Staphylococcus epidermidis isolate CANWARD-2008 81388 after 24 hrs by microtitre broth dilution method; assay type: functional; conditions: isolate CANWARD-2008 81388, 24 h
[37] = system: Stenotrophomonas maltophilia; experiment: Antibacterial activity against Stenotrophomonas maltophilia isolate CAN-ICU 62584 after 24 hrs by microtitre broth dilution method; assay type: functional; conditions: isolate CAN-ICU 62584, 24 h
Acinetobacter baumannii = experiment: Antibacterial activity against Acinetobacter baumannii isolate CAN-ICU 63169 after 24 hrs by microtitre broth dilution method; assay type: functional; conditions: isolate CAN-ICU 63169, 24 h
Pseudomonas aeruginosa [38] = experiment: Antibacterial activity against Pseudomonas aeruginosa ATCC 27853 after 24 hrs by microtitre broth dilution method; assay type: functional; conditions: ATCC 27853, 24 h

COLISTIN
Activity (Pseudomonas aeruginosa [1]): Dose-dependent effect
MIC (Pseudomonas aeruginosa [2]): 0.5 µg/mL
MIC (Pseudomonas aeruginosa [3]): 1 µg/mL
MIC (Pseudomonas aeruginosa [4]): 1 µg/mL
MIC (Pseudomonas aeruginosa [5]): 1 µg/mL
MIC (Pseudomonas aeruginosa [6]): 1 µg/mL
MIC (Pseudomonas aeruginosa [7]): 2 µg/mL
MIC (Pseudomonas aeruginosa [8]): 2 µg/mL
MIC (Pseudomonas aeruginosa [9]): 1 µg/mL
MIC (Pseudomonas aeruginosa [10]): 1 µg/mL
MIC (Pseudomonas aeruginosa [11]): 4 µg/mL
MIC (Pseudomonas aeruginosa [12]): 2 µg/mL
MIC (Pseudomonas aeruginosa [13]): 1 µg/mL
MIC (Pseudomonas aeruginosa [14]): 2 µg/mL
MIC (Pseudomonas aeruginosa [15]): 1 µg/mL
MIC (Pseudomonas aeruginosa [16]): 1 µg/mL
MIC (Pseudomonas aeruginosa [17]): 1020 µg/mL
MIC (Pseudomonas aeruginosa [18]): 1 µg/mL
MIC (Pseudomonas aeruginosa [19]): 1 µg/mL
MIC (Pseudomonas aeruginosa [20]): 1 µg/mL
MIC (Pseudomonas aeruginosa [21]): 1 µg/mL
MIC (Pseudomonas aeruginosa [22]): 1 µg/mL

NC[C@H]1O[C@H](O[C@H]2[C@H](O)[C@@H](O[C@H]3O[C@H](CO)[C@@H](O)[C@H](N)[C@H]3O)[C@H](N)C[C@@H]2N)[C@H](N)C[C@@H]1O [TOBRAMYCIN]
Activity (Pseudomonas aeruginosa [1]): Dose-dependent effect
MIC (Enterococcus faecium): 8 µg/mL (≈ 17.1 µM)
MIC (Pseudomonas aeruginosa [2]): > 64 µg/mL
MIC (Pseudomonas aeruginosa [3]): 4 µg/mL (≈ 8.56 µM)
survival at 75 mg/kg (Pseudomonas aeruginosa [23]): 0%
MIC (Pseudomonas aeruginosa [4]): 1 µg/mL (≈ 2.14 µM)
MIC (Pseudomonas aeruginosa [5]): 2 µg/mL (≈ 4.28 µM)
MIC (Pseudomonas aeruginosa [6]): < 0.5 µg/mL
MIC (Pseudomonas aeruginosa [7]): 1 µg/mL (≈ 2.14 µM)
MIC (Pseudomonas aeruginosa [8]): > 64 µg/mL
MIC (Klebsiella pneumoniae): ≤ 0.25 µg/mL
IC50 [24]: 6.2 nM
survival at 50 mg/kg (Pseudomonas aeruginosa [25]): 20%
MIC (Escherichia coli [26]): 128 µg/mL (≈ 274 µM)
Ratio (Pseudomonas aeruginosa [27]): 512
MIC (Pseudomonas aeruginosa [9]): 1 µg/mL (≈ 2.14 µM)
MIC (Pseudomonas aeruginosa [28]): 256 µg/mL (≈ 548 µM)
MIC (Staphylococcus aureus [29]): ≤ 0.25 µg/mL
MIC (Pseudomonas aeruginosa [10]): 2 µg/mL (≈ 4.28 µM)
MIC (Pseudomonas aeruginosa [30]): 16 µg/mL (≈ 34.2 µM)
MIC (Escherichia coli [31]): 0.5 µg/mL (≈ 1.07 µM)
MIC (Pseudomonas aeruginosa [11]): 8 µg/mL (≈ 17.1 µM)
MIC (Pseudomonas aeruginosa [12]): 2 µg/mL (≈ 4.28 µM)
MIC (Enterococcus faecalis): 8 µg/mL (≈ 17.1 µM)
MIC (Pseudomonas aeruginosa [13]): 1 µg/mL (≈ 2.14 µM)
MIC (Staphylococcus aureus [32]): ≤ 0.25 µg/mL
MIC (Escherichia coli [33]): 8 µg/mL (≈ 17.1 µM)
MIC (Pseudomonas aeruginosa [14]): 64 µg/mL (≈ 137 µM)
MIC [34]: 1 µg/mL (≈ 2.14 µM)
MIC (Pseudomonas aeruginosa [15]): 1 µg/mL (≈ 2.14 µM)
MIC (Escherichia coli [35]): 8 µg/mL (≈ 17.1 µM)
MIC (Streptococcus pneumoniae): 2 µg/mL (≈ 4.28 µM)
MIC (Pseudomonas aeruginosa [16]): 32 µg/mL (≈ 68.4 µM)
MIC [36]: ≤ 0.25 µg/mL
MIC (Pseudomonas aeruginosa [17]): > 64 µg/mL
MIC (Pseudomonas aeruginosa [18]): 1 µg/mL (≈ 2.14 µM)
MIC (Pseudomonas aeruginosa [19]): 1 µg/mL (≈ 2.14 µM)
MIC [37]: > 512 µg/mL
MIC (Pseudomonas aeruginosa [20]): > 64 µg/mL
MIC (Acinetobacter baumannii): 32 µg/mL (≈ 68.4 µM)
MIC (Pseudomonas aeruginosa [21]): > 64 µg/mL
MIC (Pseudomonas aeruginosa [38]): 0.5 µg/mL (≈ 1.07 µM)
MIC (Pseudomonas aeruginosa [22]): 0.5 µg/mL (≈ 1.07 µM)
